Source: PubChem BioAssay (several laboratories)
Sampled rows, rich in hits. Any-hit rate of the full collection: about 2.2%.
Myeloid diff MLP: compounds promoting myeloid differentiation. ER-HoxA9 myeloid progenitors, lysozyme-GFP differentiation, flow cytometry. calls only at 10 µM. 1% of 360,000 active. AID 624256;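 active means normalized GFP-positive differentiation at or above the plate's own cutoff, the solvent-only control mean plus 3 SD; inconclusive means no clear call, values can overlap the other calls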;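 further: cells exposed to compound for four days before flow analysis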
Exocytosis inh: blocks lytic granule exocytosis; TALL-104 LAMP-1 surface exposure, flow cytometry; cells stimulated with thapsigargin and PMA; inhibition, % at 10 µM; 0.66% of 360,000 active;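 active means inhibition above about 55%, limit read from the data; inconclusive means no clear call, values can overlap the other calls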
HNF4A DNA FP: change in binding of human HNF4 alpha to DNA; P41235; HNF4a-FITC DNA binding, fluorescence polarization, 1 h; activity change, % at 10 µM; 0.3% of 360,000 active; AID 1224865; in the data active means activity change above about 30%, passing the limit was not always enough
CSN deneddyl inh: blocks human CSN-mediated cullin deneddylation | Q92905 | 0.38% of 360,000 active | Purified CSN, SCF-Nedd8-OG deneddylation, fluorescence polarization | inhibition, % at 12.5 µM;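 active means pattern-corrected inhibition above about 35%, with an unprinted fluorescence ratio check between 0.5 and 1.5, limit read from the data, passing the limit was not always enough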
Target sequence (Q92905 whole entry, looked up, one chain of several): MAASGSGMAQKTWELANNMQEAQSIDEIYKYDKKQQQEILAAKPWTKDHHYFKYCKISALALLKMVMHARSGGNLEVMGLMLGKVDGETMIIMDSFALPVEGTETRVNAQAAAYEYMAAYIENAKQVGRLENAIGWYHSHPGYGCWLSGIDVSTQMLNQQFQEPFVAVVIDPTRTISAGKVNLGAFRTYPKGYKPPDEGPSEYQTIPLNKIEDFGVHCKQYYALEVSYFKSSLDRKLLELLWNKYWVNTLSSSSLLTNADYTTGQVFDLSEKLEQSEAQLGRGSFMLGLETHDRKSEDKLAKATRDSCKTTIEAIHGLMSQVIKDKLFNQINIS
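Schedule: reaction 90 min, room temperature / Assay system: HEK293T-derived human Csn5 enzyme / Input: Csn5 at 0.24 nM final / Measure: inhibition of Csn5 cleavage, % / Control set: substrate-only high control, full reaction low control / Technique: fluorescence polarization of the substrate / Buffer or medium: Tris/NaCl/DTT buffer, pH 7.5 / Reagent: SCFSkp2-Nedd8OG substrate at 10 nM final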
Of the large screens only hits and unclear results are named; the others gave an inactive call.

Cc1ccccc1-c1nc(S(=O)(=O)c2ccc(Br)cc2)c(NCc2cccnc2)o1	Exocytosis inh 75.5
O=C(Nc1ccc(N2CCOCC2)cc1N1CCOCC1)c1ccc([N+](=O)[O-])cc1	CSN deneddyl inh 73.8
CCc1nc2ccc(C(=O)Nc3cccc(NS(C)(=O)=O)c3)cn2c1N(C=O)CCC(C)C	Myeloid diff MLP active
CCN(CC)c1ccc(C=C2SC(=S)NC2=O)cc1	Myeloid diff MLP active
CC1CC(C)C[N+](=C2C=C(N3CCCC3)CC(C)(C)C2)C1 (centres undefined)	Myeloid diff MLP active
O=C1/C(=C\c2ccc(Br)o2)SC(=Nc2ccccc2)N1c1ccccc1	Myeloid diff MLP active
CNC(=O)c1cc(C(=O)c2ccc(C(F)(F)F)cc2F)c[nH]1	none
CCc1cc(=O)oc2cc(OC(C)C(=O)N3CC[C@@]4(O)CCCC[C@H]4C3)ccc12 (some centres undefined)	none
CS(=O)(=O)NN1C(=O)c2ccccc2NC1c1c[nH]c2ccccc12 (centres undefined)	Myeloid diff MLP active
CC(C)N(Cc1nccn1C)C(=O)c1cc(COc2ccc(F)cc2Cl)on1	none
Cc1cccc(CN(C)C[C@@H]2OCc3cnnn3CCCC(=O)N([C@H](C)CO)C[C@H]2C)c1	none
COc1ccc(NS(=O)(=O)c2cccc(C(=O)NN=Cc3cc(Br)c(O)c(Br)c3)c2)cc1	none
O=C(COC(=O)c1ccc(Br)cc1)NCc1ccccc1	none
CCc1c(C)nc(SCC(=O)NNC(=O)c2ccco2)[nH]c1=O	Myeloid diff MLP active
O=C(NCc1ccccc1)C(c1ccccc1)n1c(=O)c(-c2ccco2)nc2ccccc21 (centres undefined)	none
COc1cc2c(-c3ccc(O)cc3)nc3c(c(C)nn3-c3ccccc3)c2cc1OC	HNF4A DNA FP 160.1
CC(=O)Nc1cccc(OCCCNS(=O)(=O)c2ccc(C#N)cc2)c1	none (no result: Myeloid diff MLP)
CCC(C(=O)OCC(=O)Nc1ccc(SC(F)F)cc1)c1ccccc1 (centres undefined)	Exocytosis inh 73
Cc1noc(C)c1NC(=O)N(C)C[C@H]1Oc2ccc(NS(=O)(=O)c3c(C)noc3C)cc2C(=O)N([C@H](C)CO)C[C@@H]1C	none
O=C(c1cc(C2CC2)nn1-c1ccccc1)N1CCN(Cc2ccccc2)CC1	none
Cc1ccnc(NC(=O)CCC(=O)N(CC(=O)NCc2ccccc2)Cc2ccccc2)c1	none
CN(C)CCNc1ncnc2c1sc1nc(N3CCCC3)c3c(c12)CC(C)(C)OC3	none
COc1ccc(N2C(=O)CC(Sc3n[nH]c(-c4cccc(C)c4)n3)C2=O)cc1 (centres undefined)	Exocytosis inh 95
O=c1c2c(nc3cc(-c4ccccc4Cl)[nH]n13)CCS2	CSN deneddyl inh 81
CCOc1ccc(S(=O)(=O)Nc2nc3ccccc3nc2-n2ccc(=NC(=O)c3cccs3)cc2)cc1	CSN deneddyl inh 45.7
COc1ccc(C(CC(=O)N2CCCCC2)c2c(OC)cc(OC)c3c(-c4ccccc4)cc(=O)oc23)cc1 (centres undefined)	none
CN1CCN(c2nc(-c3cccnc3)nc3ccccc23)CC1	none
N#CC1=C(N)NC(=S)C(C(N)=O)C1c1ccc(Cl)cc1Cl (centres undefined)	Exocytosis inh 99
O=C(c1cccc(Cl)c1)N1CCC2(CC1)NCCc1[nH]cnc12	none
Cc1ccc(NS(=O)(=O)c2ccc(C(=O)N3CCCC(C(F)(F)F)C3)cc2)cc1 (centres undefined)	none
CCCNS(=O)(=O)c1cccc(C(=O)OCc2cc(=O)oc3cc(OC)ccc23)c1	Myeloid diff MLP inconclusive, Exocytosis inh 70
COC(=O)c1cnc(Nc2nc(C(N)Cc3ccccc3)cs2)nc1C(F)(F)F (centres undefined)	none
CC1CCCN(C(=O)COC(=O)c2ccc(=O)n(Cc3ccccc3)n2)C1 (centres undefined)	none
O=C1NC(=O)/C(=C/c2cccc([N+](=O)[O-])c2)N1	none
COCCNC(=O)C(c1ccc(F)cc1)N(CCOC)C(=O)CCC(=O)Nc1ccccn1 (centres undefined)	none
CCCCC(C(=O)NC1CCCC1)N(C(=O)c1snc(C(N)=O)c1N)c1ccc(C)cc1 (centres undefined)	none
CCN(CC)c1ccc(NC2=C(Cl)C(=O)c3ccccc3C2=O)cc1	Myeloid diff MLP inconclusive, Exocytosis inh 67
CC(C)(C)OC(=O)n1cc(/C=N/NC(=O)c2ccco2)c2ccccc21	Myeloid diff MLP active
Cc1c(S(=O)(=O)Nc2cccc3ccccc23)c(=O)n(C)c(=O)n1C	none
Cc1cc2c(cc1C)-c1c(ssc1=Nc1ccc(S(N)(=O)=O)cc1)C(C)(C)N2	Exocytosis inh 66.6
NNC(=O)c1ccccc1OCCOc1ccccc1	Exocytosis inh 59
Cc1ccc(Nc2nc(N)nc(CSc3nncn3C)n2)cc1	none
Cc1ccc(C(=O)Nc2cccnc2)cc1Cl	none
